MrgX1 antagonist: antagonists of human MrgX1 receptor. Q96LB2. MRGX1-HEK293 calcium flux, Fluo-4, BAM8-22 antagonism; hits give low values. B-score at 10 µM. hit rate 1.3% among 310,000. AID 588676;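 active = calcium-response B-score plate-corrected more than 3 library SD below zero, starting fluorescence within 5 deviations, no agonist response on first addition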;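 also: peak minus trough fluorescence over baseline after final BAM8-22 challenge near maximal dose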
Target sequence (Q96LB2 whole entry, looked up): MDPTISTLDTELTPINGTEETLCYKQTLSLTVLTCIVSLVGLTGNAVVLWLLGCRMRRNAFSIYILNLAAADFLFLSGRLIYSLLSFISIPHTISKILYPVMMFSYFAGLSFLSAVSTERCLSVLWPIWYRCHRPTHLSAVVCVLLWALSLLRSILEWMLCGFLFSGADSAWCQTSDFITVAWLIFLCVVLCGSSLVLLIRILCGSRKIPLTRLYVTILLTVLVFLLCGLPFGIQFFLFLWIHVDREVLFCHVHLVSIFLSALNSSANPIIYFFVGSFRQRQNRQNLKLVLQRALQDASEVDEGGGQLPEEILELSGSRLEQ
RGS4 pot: potentiators or activators of RGS4 | HEK293 M3R/inducible RGS4, carbachol calcium flux Fluo4; hits give low values | B-score at 10 µM | hit rate 0.92% among 310,000;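 active = B-score of the integrated calcium signal more than 4 SD below the library mean, with starting fluorescence not abnormally high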;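 also: negative B-score means reduced calcium response which marks RGS4 activation or potentiation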
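test system = M3R-expressing HEK293 line, RGS4 induced by doxycycline | probe or stimulus = carbachol at ECmax as muscarinic agonist stimulus | timing = dye loading 30 min 37 °C, buffer rest 30 min RT | signal = calcium dye Fluo4 fluorescence | evaluation = B score from integrated fluorescence ratio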
MrgX1 PAM: allosterically activates human MrgX1 receptor signaling. Q96LB2. MrgX1-HEK293, Fluo-4 calcium flux, FDSS; hits give high values. B-score at 10 µM. hit rate 0.63% among 310,000. AID 588675;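 active = plate-corrected calcium response at least 3 library SD above typical, normal starting fluorescence, not activating the receptor alone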;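 also: compound read alongside a low EC10 to EC30 dose of BAM8-22 agonist; peak minus trough fluorescence over baseline measured at the second addition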
MrgX1 ag: human MrgX1 receptor agonism, primary screen | B-score at 10 µM | Q96LB2 | hit rate 0.44% among 310,000 | MrgX1-HEK293 cells, Fluo-4 calcium fluorescence, agonist mode; hits give high values;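 active = calcium response B-score plate-corrected fluorescence ratio at least 3 library SD, with starting fluorescence B-score inside 5 SD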
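System – MrgX1-expressing HEK293 cells · Incubation – cells plated overnight, dye loaded 0.5 h 37 °C, 0.5 h room temperature · Technique – kinetic Fluo-4 NW fluorescence of intracellular calcium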
RGS4 inh: inhibitors of human RGS4; B-score at 10 µM; HEK293 M3R/RGS4 inducible, Fluo-4 calcium flux; hits give high values; triggered by carbachol at its EC20; hit rate 0.45% among 310,000;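 active = B-score, a plate-corrected calcium signal, over three deviations above library mean, with baseline fluorescence within five deviations of library mean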;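 also: RGS4 expression induced by doxycycline in cells with stable M3 receptor; B-score is computed from the integrated fluorescence ratio over baseline after carbachol; higher B-score means a larger calcium signal and so more RGS4 inhibition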
Target sequence (P49798 whole entry, looked up): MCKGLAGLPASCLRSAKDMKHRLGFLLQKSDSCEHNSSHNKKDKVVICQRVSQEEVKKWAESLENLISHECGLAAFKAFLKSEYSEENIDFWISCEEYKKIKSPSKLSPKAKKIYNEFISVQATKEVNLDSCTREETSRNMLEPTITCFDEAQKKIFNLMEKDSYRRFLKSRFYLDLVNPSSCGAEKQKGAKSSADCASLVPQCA
MrgX1 ant reconf: confirmation of human MrgX1 receptor antagonists | shares compounds with MrgX1 antagonist | MrgX1-HEK293, BAM8-22 calcium flux, Fluo-4; hits give low values | remaining BAM8-22 calcium response % of control (hits give low values), % at 10 µM | hit rate 19% among 2,300 | AID 602420;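 active = remaining agonist calcium response no higher than 100% minus 3 SD of agonist-only control wells, with starting fluorescence near control levels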;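 also: agonist BAM8-22 given at a near maximal EC90 to ECmax level; peak minus minimum fluorescence divided by baseline after agonist addition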
HEK293 Ca flux: MrgX1 antagonist counter-screen hit in parental HEK293 cells; shares compounds with MrgX1 antagonist; AID 624111; hit rate 2% among 4,000; Fluo-4 calcium fluorescence, FDSS; fluorescence ratio F(max-min)/F0 at 10 µM;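 active = duplicate-averaged calcium fluorescence ratio at least three times the standard deviation of buffer wells, a nonspecific response in parental cells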
HEK293 Ca counter: activity in parental HEK293 cells without MrgX1. hit rate 0.4% among 4,000. shares compounds with MrgX1 antagonist. fluorescence ratio F(max-min)/F0 at 10 µM. parental HEK293 calcium flux, Fluo-4 fluorescence ratio; hits give high values. AID 624114;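 active = calcium fluorescence ratio, averaged over duplicates, at least 3 SD of the buffer-well ratio, meaning a nonspecific response in receptor-free cells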;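 also: untransfected parental HEK293 lacking MrgX1 used as counterscreen for MrgX1 allosteric activators; fluorescence change taken during the second addition on a kinetic imager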
HEK293 Ca cntr2: activity in parental HEK293 cells lacking MrgX1 receptor; shares compounds with MrgX1 antagonist; Fluo-4 calcium fluorescence (FDSS); hits give high values; fluorescence ratio F(max-min)/F0 at 10 µM; hit rate 8.7% among 4,000;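 active = calcium fluorescence ratio at least three times the spread of buffer wells, meaning a non-specific response in parental cells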
* = called active by the depositor; i = inactive; . = no result shown. Sampled rows, rich in hits. Any-hit rate of the full collection: about 3.5%.

SMILES	MrgX1 antagonist	RGS4 pot	MrgX1 PAM	MrgX1 ag	RGS4 inh	MrgX1 ant reconf	HEK293 Ca flux	HEK293 Ca counter	HEK293 Ca cntr2
Clc1ccc(CNc2ccccc2NCc2ccc(Cl)nc2)cn1	i	i	i	i	i	.	.	.	.
CC1(C)Cc2c(C#N)c(N3CCN(C(=O)c4ccccc4)CC3)nc(-c3ccco3)c2CS1	i	.	i	i	.	.	.	.	.
O=C(NCSC1=NCCS1)c1ccccc1	-5.3*	i	i	i	i	i	i	i	i
Cc1onc(-c2c(Cl)cccc2Cl)c1C(=O)ONC(=O)c1ccccc1	i	i	i	i	i	.	.	.	.
COc1ccc(C(=O)NC2CCN(C(=S)Nc3ccc(C)cc3)CC2)cc1	-4.7*	i	i	i	i	i	i	i	i
Cc1[nH]ccc(=O)c1OCc1c(Cl)cccc1Cl	-6.7*	i	i	i	i	i	i	i	i
Cn1c(CNc2ccccc2)nc2ccccc21	-6.9*	i	i	i	i	85%*	i	i	i
O=C(CSc1ccc(Cl)cc1)Nc1cc(-c2nc3ncccc3o2)ccc1Cl	i	i	i	i	i	.	.	.	.
CN1CCN(C(=S)Nc2cccc(Cl)c2)CC1	-4.9*	i	i	i	i	i	i	i	i
CCc1nc(SCC(=O)NC2CCCC2)c2oc3ccccc3c2n1	i	i	i	i	i	.	.	.	.
COc1ccccc1OCC(=O)Nc1ccc(S(=O)(=O)NC(C)=O)cc1	-6.7*	i	i	i	i	i	i	i	i
O=C(Nc1ccc(Cl)c(C(F)(F)F)c1)C(=O)N1CCCCC1	i	i	i	i	i	.	.	.	.
CCOC(=O)c1ccc(NC(=O)CCSCCc2ccccn2)cc1	i	i	i	i	i	.	.	.	.
O=C(CCN1C(=O)S/C(=C\c2ccccc2)C1=O)N1CCOCC1	i	i	i	i	i	.	.	.	.
OC1CCN(CC(O)C(F)(F)F)CC1 (stereo not drawn)	-5.7*	i	i	i	i	i	i	i	i
Cc1ccc(C(=O)Nc2ccncc2)cc1S(=O)(=O)N1CCOCC1	-4.6*	i	i	i	i	i	i	i	64*
CCOc1ccc(C(=O)NCc2ccccc2)cc1Br	-5.4*	i	i	i	i	85%*	i	i	i
CCOc1cc(/C=C2/SC(=S)NC2=O)ccc1OC(=O)c1ccco1	i	i	i	i	i	.	.	.	.
COc1ccc(-c2csc(/C(C#N)=C(\O)CSc3nccn3C)n2)cc1OC	i	i	i	i	i	.	.	.	.
COc1ccc(Br)cc1C(=O)Nc1cccc(NC(=O)c2ccco2)c1	i	i	i	i	i	.	.	.	.
O=C(CC(=O)Nc1cc(Cl)ccc1Cl)Nc1cc(Cl)ccc1Cl	i	i	i	i	i	.	.	.	.
CCCCN1CC[C@H]2C=CC[C@@H](C(=O)NCCc3ccccc3)[C@H]2C1=O	-6.1*	i	i	i	i	i	i	i	i
CCc1ccc(S(=O)(=O)NCCc2cn3cccc(C)c3n2)s1	i	i	i	i	i	.	.	.	.
CCCCc1n[nH]c(=S)n1Cc1ccc(Cl)cc1	-5.7*	i	i	i	i	i	i	i	i
O=C1C(C=NCc2ccco2)=C(O)c2ccccc21	-8.6*	i	i	i	i	i	i	i	i
SMILES	MrgX1 antagonist	RGS4 pot	MrgX1 PAM	MrgX1 ag	RGS4 inh	MrgX1 ant reconf	HEK293 Ca flux	HEK293 Ca counter	HEK293 Ca cntr2
O=C(Nc1cccc(Cl)c1)C1CCCCC1	-5.4*	.	i	i	.	i	i	i	i
CCCCn1c(SCC(=O)NCc2ccc(OC)c(C(=O)O)c2)nc2cc(S(N)(=O)=O)ccc21	i	i	i	i	i	.	.	.	.
O=C(COC(=O)[C@@H]1CCCN1S(=O)(=O)c1ccc(Cl)cc1)NC12CC3CC(CC(C3)C1)C2	i	i	i	i	i	.	.	.	.
O=C(N/N=C/c1cccc(Cl)c1)C1CCCC1	i	i	i	i	i	.	.	.	.
C=CCNC(=O)COC(=O)c1ccc(C)c(NC(=O)c2ccco2)c1	-7.6*	i	i	i	i	i	i	i	i
CC(NC(=O)CCc1ccccc1)c1ccc2c(c1)OCO2 (stereo not drawn)	i	i	i	i	i	.	.	.	.
Clc1ccc(OCc2nc3ccccc3[nH]2)cc1	i	i	i	i	i	.	.	.	.
CCOC(=O)C1CCN(C(=O)CCCN2C(=O)c3ccccc3C2=O)CC1	-10*	i	i	i	i	i	i	i	i
CCCCN(C)C(=O)c1oc2ccc(S(=O)(=O)N3CCCCCC3)cc2c1C	i	i	i	i	i	.	.	.	.
COc1ccc(N2CCN(S(=O)(=O)c3cc4c(cc3C)NC(=O)CO4)CC2)cc1	i	i	i	i	i	.	.	.	.
Cc1cccc(NC(=O)c2ccc(CN3CCN(Cc4ccccc4)CC3)cc2)c1	-7.9*	i	i	i	i	i	i	i	i
CN(C)C(CNC(=O)c1ccc(C(F)(F)F)cc1)c1ccco1 (stereo not drawn)	i	i	i	i	i	.	.	.	.
CCCCC(=O)NC(=S)Nc1ccccc1N1CCCCC1	i	i	i	i	i	.	.	.	.
CCC(c1nnnn1Cc1ccco1)N(Cc1ccccc1OC)Cc1cc2cc(C)ccc2[nH]c1=O (stereo not drawn)	i	i	i	i	i	.	.	.	.

Compound activity as filed in PubChem.
